Laboratory results reported in PubChem BioAssay AID617 (SRMLSC, 2007).
Among all 1,300 compounds or so, about 1,200 (92%) were called active. How the calls were made is not given here. The set was probably picked from earlier hits. These entries were drawn from the full list. Entries with a potency or affinity are not part of this list.

assay: E. coli ΔtolC antibacterial growth inhibition – strain BW25113 ΔtolC::kan, dose response (AID 617); settings: OD615, at 100 µM (top of the series)
Method in brief: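 Test system: E. coli BW25113 ΔtolC::kan bacteria / Buffer or medium: kanamycin-containing LB broth, 50 µg/mL / Compound: serial dilution series of compound / Incubation: bacterial growth with compound for 20 h, 37 °C / Measured by: OD615 / Read-out basis: growth-inhibition IC50 from four-parameter logistic curve, bounds set to 0% and 100%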

outcome, inactive:
O=C(COc1ccc(Cl)cc1)Nc1nc(-c2cccs2)cs1
COc1cc(C(=O)Nc2nc(-c3cccs3)cs2)cc(OC)c1OC
CC(C)n1c(C(=O)OCC(=O)NCc2ccc3c(c2)OCO3)cc2occc21
CCOC(=O)c1c(N)sc2c(OC)c(Br)ccc12
O=C(C1CCN(Cc2cc(Cl)ccc2O)CC1)N1CCN(Cc2ccccc2)CC1
CCCCCCn1c(CN2CCCC(C)C2)nc2c1c(=O)n(C)c(=O)n2C (stereo not drawn)
Cc1ccc(N(CC(=O)Nc2ccc3c(c2)OCCO3)S(=O)(=O)c2c(C)noc2C)cc1
COc1ccccc1N1CCN(C(=O)c2cc(-c3ccc(Br)cc3)on2)CC1
COc1ccccc1N1CCN(C(=O)c2oc3cc(C)c(C)cc3c2C)CC1
Cc1ccc(-c2noc(CCC(=O)N3CCN(c4cccc(C(F)(F)F)c4)CC3)n2)cc1
Cc1ccc(-c2nnn(CC(=O)N(Cc3cccs3)C(C(=O)NC(C)(C)C)c3ccco3)n2)o1 (stereo not drawn)
Cc1ccc(-c2noc(CN3CCN(c4ccccc4F)CC3)n2)cc1
C=C(C)COc1ccc(-c2[nH]ncc2-c2ccc(OC)c(OC)c2)c(O)c1
COc1ccc(-c2cnc(N)n2CC2CCCO2)cc1 (stereo not drawn)
COc1cc(OC)cc(-n2nnnc2SCC(=O)N2CCCc3ccccc32)c1
Cn1c(-c2ccc3c(c2)OCO3)cnc1N
CCCCCc1c(C)nc(Nc2ccccc2)[nH]c1=O
Cc1nn(-c2ccccc2)c2[nH]c(=O)c(CNCc3ccc4c(c3)OCO4)cc12
CCOC(=O)C1(N(CC)CC)Sc2cc(C)ccc2NC1=O (stereo not drawn)
Cc1cc(=O)oc2c1ccc1oc(/C(=N/O)c3ccccc3)c(C)c12
CN(C)Cc1nc2c(c(=O)[nH]1)C1(CCCCC1)Cc1ccccc1-2
Clc1ccc(Cn2ncc3c(N4CCCCC4)ncnc32)c(Cl)c1
COc1ccc(-c2csc(N(CC3CCCO3)C(=O)c3ccco3)n2)cc1 (stereo not drawn)
CN1/C(=C\C(=O)c2cccs2)Sc2ccccc21
CCOC(=O)c1ccc(NS(=O)(=O)c2ccc(SC)cc2)cc1
O=C(c1cc(C2CC2)on1)N1CCN(C(c2ccccc2)c2ccccc2)CC1
CC(C)n1c2ccccc2c2nc3ccccc3nc21
CCOC(=O)C1CCN(Cc2cn[nH]c2-c2ccc(C)cc2)CC1
